The values that follow come from the array DNA melting data of Ke et al. (doi:10.1101/2024.01.08.574731).

Series [1] is described as follows: folding enthalpy; higher = less favourable; fluorescence melt of hairpins on a sequencing array, two-state fit. The settings on record: sodium 0.088 M. The method in brief:
(§1)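 Library hairpins on a sequenced MiSeq flow cell carried annealed Cy3 and quencher oligos, and their Cy3 fluorescence was imaged in 50 mM Na-HEPES pH 8.0 with 25 mM NaCl, in 2.5 °C steps up to 60 °C. Signals were normalised to Cy3 before quenching and to control constructs. Melting temperature and folding enthalpy were obtained from bootstrapped two-state fits, combined by inverse-variance weighting across four replicates, and the fitted temperatures were then raised by 9.35 °C to match UV melts.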

The nature of series [2]: melting temperature; fluorescence melt of hairpins on a sequencing array, two-state fit, raised by 9.35 °C to match UV melts. The note with it: sodium 0.088 M. The method in brief:
as §1

GTTCACGAAAGTGTAAC ((((((....))).))): in series [1], the folding enthalpy is -18.8 kcal/mol. The Tm in series [2] came to 38.7 °C.
The matching figures for GATCCGTGGACGGATC ((((((....)))))): -41 kcal/mol and 62.9 °C.
Taken in the same sequence, the figures for GTGGAGGAAACTCCAC ((((((....)))))) were -35.2 kcal/mol and 60.1 °C.
Taken in the same sequence, the figures for GTGATACCGAAAGGTCAC (((..(((....)))))) were -19.5 kcal/mol and 41.9 °C.
Take GCGGTAGGAAACTGCCGC ((((.((....)).)))): the folding enthalpy in series [1] is -29.6 kcal/mol. In series [2], the Tm was determined as 61.6 °C.
Turning to GGACGTGCGAAAGCATCC (((..(((....)))))), the folding enthalpy in series [1] is -9.73 kcal/mol. Also, the Tm in series [2] turned out to be 30.6 °C.
Taken in the same sequence, the figures for GCGATGGTTCGC ((((....)))) were -24.5 kcal/mol and 49.8 °C.
Consider GATCAGCTACCTGATC ((((((....)))))), for which the folding enthalpy in series [1] was -40 kcal/mol. The Tm in series [2] worked out at 48.9 °C.
In the case of GCAAAGCGAAAGCTTGGC ((.((((....)))).)), in series [1], the folding enthalpy is -38.7 kcal/mol. Moreover, in series [2], the Tm was 62.9 °C.
Turning to GGTGCGGGAAACCGTACC (((.(((....))).))), the folding enthalpy in series [1] was -44.7 kcal/mol. In addition, the Tm in series [2] turned out to be 58.1 °C.
Taken in the same sequence, the figures for GTTTGGGGAAACTCAAAC (((((.(....).))))) were -31.7 kcal/mol and 43.9 °C.
Taken in the same sequence, the figures for GATCCGACTCCGGATC ((((((....)))))) were -44.3 kcal/mol and 55.1 °C.
Taken in the same sequence, the figures for GATCCAGGCCTGGATC ((((((....)))))) were -54.9 kcal/mol and 60 °C.
With GGCTACCGAAAGGTGGCC (((.(((....))).))), the folding enthalpy in series [1] is -35.5 kcal/mol. In addition, the Tm in series [2] came out at 68.8 °C.
GCGTTCGAAAGAAGCGC ((((((....))).))): the folding enthalpy in series [1] is -28.8 kcal/mol. Further, the Tm in series [2] is 52.5 °C.
The matching figures for GGAACCGAAAGGTATTCC ((((((....)))..))): -13.3 kcal/mol and 33.8 °C.
The matching figures for GGCTCTGGAAACAGGGCC (((.(((....))).))): -27.7 kcal/mol and 58.1 °C.
The matching figures for GGATATGAAAATATCC ((((((....)))))): -31.6 kcal/mol and 50.9 °C.
As to GCTAACGAAAGTTCTAGC ((((((....)))..))), the folding enthalpy in series [1] is -11.4 kcal/mol. Also, the Tm in series [2] is 28.8 °C.
Taken in the same sequence, the figures for GCATAGCGAAAGCTTGGC ((..(((....)))..)) were -18.6 kcal/mol and 41.9 °C.
Taken in the same sequence, the figures for GGGATTGAAAAATCCC ((((((....)))))) were -43.6 kcal/mol and 55.8 °C.
Taken in the same sequence, the figures for GATTGCGAAAGCAACATC ((((((....)))..))) were -9.24 kcal/mol and 28.5 °C.
As for GCGTTTGAAAAAACGC ((((((....)))))), the folding enthalpy in series [1] is -32.1 kcal/mol. Further, the Tm in series [2] was 65.9 °C.
The matching figures for GGGGTGCGAAAGCATCCC (((.(((....))).))): -28.5 kcal/mol and 68.4 °C.
For GATCTCGGACGAGATC ((((((....)))))), the folding enthalpy in series [1] is -35.1 kcal/mol. Further, the Tm in series [2] was determined as 60.3 °C.
Taken in the same sequence, the figures for GCTTAGCGAAAGCAACGC ((.(.((....)).).)) were -7.36 kcal/mol and 30.5 °C.
As to GCTCCGCGAAAGCTCAGC (((..((....))..))), the folding enthalpy in series [1] was -9.77 kcal/mol. For the same sequence, the Tm in series [2] was determined as 27.2 °C.
The matching figures for GAGAACGGAAACGTTCTC (((((((....))))))): -41.8 kcal/mol and 64.7 °C.
The matching figures for TGGCTGAAAAGCCA (((((....))))): -18.4 kcal/mol and 57.9 °C.
GCAATGCGAAAGCAGCGC ((..(((....)))..)): in series [1], the folding enthalpy was -18.8 kcal/mol. The Tm in series [2] amounted to 55.9 °C.
The matching figures for GACCGCGGAAACGCGACC (..((((....))))..): -7.67 kcal/mol and 28.9 °C.
The matching figures for GGCTAAGAAATTAGCC ((((((....)))))): -27 kcal/mol and 53.8 °C.
The matching figures for GTCGCCCGAAAGGGGAC (((.(((....)))))): -21.4 kcal/mol and 55.2 °C.
Turning to GTGGACCCGAAAGGGCAC (((..(((....)))))), the folding enthalpy in series [1] was -16.6 kcal/mol. In addition, the Tm in series [2] came to 49.3 °C.
Taken in the same sequence, the figures for GTTGCAGGAAACTGTAAC (((.(((....))).))) were -29.8 kcal/mol and 45.8 °C.
Taken in the same sequence, the figures for GCAATACGAAAGTAGTGC (((.(((....))).))) were -43.8 kcal/mol and 54.7 °C.
The matching figures for GGGCCGGGAAACTGGCCC (((((.(....).))))): -31.9 kcal/mol and 68.9 °C.
